Measured values as given in ChEMBL document CHEMBL3797157, “Antifungal Quinoline Alkaloids from Waltheria indica” (J Nat Prod, 2016).
≈ marks a conversion by molar mass, not a printed value. Calls of active or inactive are those of the source. The calls are words filed in the database; no cut-off is given here.

Legend:
Candida parapsilosis = experiment: Antimicrobial activity against Candida parapsilosis ATCC 22019 after 24 hrs by two fold serial dilution method; type: functional; conditions: Lodderomyces parapsilosis, ATCC 22019, 24 h
Outline: (§1)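 Broth microdilution per EUCAST. Yeasts diluted to 2 × 10^5 cells/mL in YNB with 2% glucose, pH 4.6. Compound stocks 10 mg/mL in DMSO, twofold serial dilutions, 1% DMSO final. Drug-free and sterility controls included. Incubated 24 h at 34 °C. MIC is the lowest concentration giving OD450 ≤50% of the compound-free culture. For S. cerevisiae, YNB was supplemented with Complete Supplement Mixture.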

Escherichia coli = experiment: Antimicrobial activity against Escherichia coli; type: functional
[1] = Selectivity index, ratio of IC50 for human HeLa cells to MIC for Candida albicans CAF2-1
Outline: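 SI = HeLa IC50 (SRB assay, 48 h) divided by the C. albicans CAF2-1 MIC (YNB pH 4.6, 24 h, 34 °C broth microdilution).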

Candida albicans [2] = experiment: Antibiofilm activity against Candida albicans CAF2-1 assessed as reduction in metabolic activity after 48 hrs by XTT assay; type: functional; conditions: CAF2-1, 48 h
Saccharomyces cerevisiae = experiment: Antimicrobial activity against Saccharomyces cerevisiae BY4741 after 24 hrs by two fold serial dilution method; type: functional; conditions: BY4741, 24 h; outline: as §1
Staphylococcus aureus = experiment: Antimicrobial activity against Staphylococcus aureus; type: functional
Pichia kudriavzevii = experiment: Antimicrobial activity against Candida krusei ATCC 6258 after 24 hrs by two fold serial dilution method; type: functional; conditions: ATCC 6258, 24 h; outline: as §1
Pseudomonas aeruginosa = experiment: Antimicrobial activity against Pseudomonas aeruginosa; type: functional
HeLa = experiment: Cytotoxicity against human HeLa cells after 48 hrs by SRB assay; type: cell-based
Outline: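 Sulforhodamine B assay in HeLa cells (DMEM + 10% FBS, 37 °C, 5% CO2), seeded at 10^4 cells/well. After 24 h, cells were PBS-washed and exposed to twofold dilutions from 100 μg/mL for 48 h. A day-1 plate was fixed as baseline. OD492 growth = (treated d3 − d1)/(DMSO d3 − d1) × 100. IC50 was obtained by dose–response curve fitting.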

Nakaseomyces glabratus = experiment: Antimicrobial activity against Candida glabrata after 24 hrs by two fold serial dilution method; type: functional; outline: as §1
Candida tropicalis = experiment: Antimicrobial activity against Candida tropicalis ATCC 75 after 24 hrs by two fold serial dilution method; type: functional; conditions: ATCC 75, 24 h; outline: as §1
Candida albicans [3] = experiment: Antimicrobial activity against Candida albicans CAF2-1 after 24 hrs by two fold serial dilution method; type: functional; conditions: CAF2-1, 24 h; outline: as §1
Candida albicans [4] = experiment: Antimicrobial activity against Candida albicans CAF2-1 assessed as punctual disruption of nuclear membrane at 1 ug/ml after 4 hrs by uranyl acetate/lead citrate staining based transmission electron microscopy; type: functional, organism-based
Outline: (§2)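 CAF2-1 grown in YNB pH 4.6 at 37 °C for 2 h. Compound (1 mg/mL DMSO stock) then added at 1 or 2 μg/mL. DMSO-treated and untreated controls. Samples taken at 4 and 18 h and pelleted. Prefixed in 3% glutaraldehyde–2% paraformaldehyde in 0.07 M phosphate pH 7, postfixed in 1% OsO4, ethanol-dehydrated and embedded in LR White. 0.08 μm sections stained with uranyl acetate/lead citrate and viewed by TEM.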

Candida albicans [5] = experiment: Antimicrobial activity against Candida albicans CAF2-1 assessed as accumulation of dark corpuscles in nucleus at 1 ug/ml after 4 hrs by uranyl acetate/lead citrate staining based transmission electron microscopy; type: functional, organism-based; outline: as §2
Candida albicans [6] = experiment: Antimicrobial activity against Candida albicans CAF2-1 assessed as punctual disruption of nuclear membrane at 2 ug/ml after 4 hrs by uranyl acetate/lead citrate staining based transmission electron microscopy; type: functional, organism-based; outline: as §2
Candida albicans [7] = experiment: Antimicrobial activity against Candida albicans CAF2-1 assessed as breakage zones of plasmic membrane at 1 ug/ml after 18 hrs by uranyl acetate/lead citrate staining based transmission electron microscopy; type: functional, organism-based; outline: as §2
Candida albicans [8] = experiment: Antimicrobial activity against Candida albicans CAF2-1 assessed as breakage zones of plasmic membrane at 2 ug/ml after 18 hrs by uranyl acetate/lead citrate staining based transmission electron microscopy; type: functional, organism-based; outline: as §2
Candida albicans [9] = experiment: Antimicrobial activity against Candida albicans CAF2-1 assessed as cytoplasmic content disorganization at 1 ug/ml after 18 hrs by uranyl acetate/lead citrate staining based transmission electron microscopy; type: functional, organism-based; outline: as §2
Candida albicans [10] = experiment: Antimicrobial activity against Candida albicans CAF2-1 assessed as accumulation of dark corpuscles in nucleus at 2 ug/ml after 4 hrs by uranyl acetate/lead citrate staining based transmission electron microscopy; type: functional, organism-based; outline: as §2
Candida albicans [11] = experiment: Antimicrobial activity against Candida albicans CAF2-1 assessed as cytoplasmic content disorganization at 2 ug/ml after 18 hrs by uranyl acetate/lead citrate staining based transmission electron microscopy; type: functional, organism-based; outline: as §2

Row | SMILES | MIC (Candida parapsilosis) | MIC (Escherichia coli) | Selectivity Index [1] | MIC (Candida albicans [2]) | MIC (Saccharomyces cerevisiae) | MIC (Staphylococcus aureus) | MIC (Pichia kudriavzevii) | MIC (Pseudomonas aeruginosa) | IC50 (HeLa) | MIC (Nakaseomyces glabratus) | MIC (Candida tropicalis) | MIC (Candida albicans [3]) | Activity (Candida albicans [4]) | Activity (Candida albicans [5]) | Activity (Candida albicans [6]) | Activity (Candida albicans [7]) | Activity (Candida albicans [8]) | Activity (Candida albicans [9]) | Activity (Candida albicans [10]) | Activity (Candida albicans [11])
1 | CCCCCCCC[C@H]1CCC(=O)c2[nH]c(C)c(OC)c(=O)c21 | 4 µg/mL (≈ 12.5 µM) | > 32 µg/mL | 0.7 | 16 µg/mL (≈ 50.1 µM) | > 32 µg/mL | > 32 µg/mL | 16 µg/mL (≈ 50.1 µM) | > 32 µg/mL | 23.4 µg/mL (≈ 73.3 µM) | > 32 µg/mL | > 32 µg/mL | 32 µg/mL (≈ 100 µM) |  |  |  |  |  |  |  | 
2 | CCCCCCCC[C@H]1CC[C@@H](OC)c2[nH]c(C)c(OC)c(=O)c21 | > 32 µg/mL | > 32 µg/mL | 5 | 8 µg/mL (≈ 23.8 µM) | > 32 µg/mL | > 32 µg/mL | > 32 µg/mL | > 32 µg/mL | 20 µg/mL (≈ 59.6 µM) | > 32 µg/mL | > 32 µg/mL | 4 µg/mL (≈ 11.9 µM) | Active | Active | Active | Active | Active | Active | Active | Active
3 | COc1c(C)n(OC)c2c(c1=O)[C@@H](CCCCCc1ccccc1)CCC2 | 2 µg/mL (≈ 5.41 µM) | > 32 µg/mL | 0.3 | 32 µg/mL (≈ 86.6 µM) | 16 µg/mL (≈ 43.3 µM) | > 32 µg/mL | 32 µg/mL (≈ 86.6 µM) | > 32 µg/mL | 9.5 µg/mL (≈ 25.7 µM) | 32 µg/mL (≈ 86.6 µM) | 32 µg/mL (≈ 86.6 µM) | 32 µg/mL (≈ 86.6 µM) | Active | Active | Active | Active | Active | Active | Active | Active
4 | CCCCCCCC[C@@H]1CCCc2c1c(=O)c(OC)c(CO)n2OC | > 32 µg/mL | > 32 µg/mL | 0.8 | 16 µg/mL (≈ 45.5 µM) | > 32 µg/mL | > 32 µg/mL | > 32 µg/mL | > 32 µg/mL | 26.6 µg/mL (≈ 75.7 µM) | > 32 µg/mL | > 32 µg/mL | 32 µg/mL (≈ 91 µM) |  |  |  |  |  |  |  | 
5 | CCCCCCCC[C@@H]1CCCc2[nH]c(C)c(OC)c(=O)c21 | 32 µg/mL (≈ 105 µM) | > 32 µg/mL | 1.5 | 32 µg/mL (≈ 105 µM) | > 32 µg/mL | > 32 µg/mL | 32 µg/mL (≈ 105 µM) | > 32 µg/mL | 24.7 µg/mL (≈ 80.9 µM) | > 32 µg/mL | > 32 µg/mL | 16 µg/mL (≈ 52.4 µM) |  |  |  |  |  |  |  | 
6 | CCCCCCCC[C@@H]1CCCc2[nH]c(CO)c(OC)c(=O)c21 | > 32 µg/mL |  | 0.8 | 16 µg/mL (≈ 49.8 µM) | > 32 µg/mL |  | 32 µg/mL (≈ 99.5 µM) |  | 24.4 µg/mL (≈ 75.9 µM) | > 32 µg/mL | > 32 µg/mL | 32 µg/mL (≈ 99.5 µM) |  |  |  |  |  |  |  | 
7 | COc1c(C)[nH]c2c(c1=O)[C@@H](CCCCCc1ccccc1)CC[C@H]2OC | > 32 µg/mL | > 32 µg/mL | 0.4 | 32 µg/mL (≈ 86.6 µM) | > 32 µg/mL | > 32 µg/mL | > 32 µg/mL | > 32 µg/mL | 11.9 µg/mL (≈ 32.2 µM) | > 32 µg/mL | > 32 µg/mL | 32 µg/mL (≈ 86.6 µM) |  |  |  |  |  |  |  | 
8 | CCCCCCCC[C@H]1CC[C@@H](O)c2[nH]c(C)c(OC)c(=O)c21 | > 32 µg/mL |  | 1.6 | 16 µg/mL (≈ 49.8 µM) | > 32 µg/mL |  | 32 µg/mL (≈ 99.5 µM) |  | 50 µg/mL (≈ 156 µM) | > 32 µg/mL | > 32 µg/mL | 32 µg/mL (≈ 99.5 µM) |  |  |  |  |  |  |  | 
9 | CCCCCCCC[C@H]1CCCc2c1c(=O)c(OC)c(C)n2OC | 2 µg/mL (≈ 5.96 µM) | > 32 µg/mL | 1 | 16 µg/mL (≈ 47.7 µM) | 16 µg/mL (≈ 47.7 µM) | > 32 µg/mL | 16 µg/mL (≈ 47.7 µM) | > 32 µg/mL | 16.1 µg/mL (≈ 48 µM) | 32 µg/mL (≈ 95.4 µM) | 32 µg/mL (≈ 95.4 µM) | 16 µg/mL (≈ 47.7 µM) |  |  |  |  |  |  |  | 
10 | CCCCCCCCc1ccc(OC)c2[nH]c(C)c(OC)c(=O)c12 | > 32 µg/mL | > 32 µg/mL | 1.8 | 16 µg/mL (≈ 48.3 µM) | > 32 µg/mL | > 32 µg/mL | > 32 µg/mL | > 32 µg/mL | 14.4 µg/mL (≈ 43.4 µM) | > 32 µg/mL | > 32 µg/mL | 8 µg/mL (≈ 24.1 µM) |  |  |  |  |  |  |  | 
11 | OC(Cn1cncn1)(Cn1cncn1)c1ccc(F)cc1F [FLUCONAZOLE] | 4 µg/mL (≈ 13.1 µM) |  | >200 | > 256 µg/mL | 16 µg/mL (≈ 52.2 µM) |  | 32 µg/mL (≈ 104 µM) |  | > 100 µg/mL | > 128 µg/mL | 4 µg/mL (≈ 13.1 µM) | 0.5 µg/mL (≈ 1.63 µM) |  |  |  |  |  |  |  | 
12 | CC[C@H](C)C[C@H](C)CCCCCCCCC(=O)N[C@H]1C[C@@H](O)[C@@H](NCCN)NC(=O)[C@@H]2[C@@H](O)CCN2C(=O)[C@H]([C@H](O)CCN)NC(=O)[C@H]([C@H](O)[C@@H](O)c2ccc(O)cc2)NC(=O)[C@@H]2C[C@@H](O)CN2C(=O)[C@H]([C@@H](C)O)NC1=O [CASPOFUNGIN] | 1 µg/mL (≈ 0.915 µM) |  | >400 | 0.1 µg/mL (≈ 0.0915 µM) | 0.3 µg/mL (≈ 0.274 µM) |  | 0.1 µg/mL (≈ 0.0915 µM) |  | > 100 µg/mL | 0.1 µg/mL (≈ 0.0915 µM) | 0.5 µg/mL (≈ 0.457 µM) | 0.3 µg/mL (≈ 0.274 µM) |  |  |  |  |  |  |  | 
